Data: ChEMBL document CHEMBL3525931, “Stereoselective interaction of pantoprazole with ABCG2. II. In vitro flux analysis” (Drug Metab Dispos, 2012)

Tests used:
[1] = molecular target: T1, Broad substrate specificity ATP-binding cassette transporter ABCG2 (Homo sapiens, UniProt Q9UNQ0); experiment: Observed permeability in MDCK2 cells expressing human ABCG2 assessed as ABCG2-mediated apical to basolateral transport at 3 uM after 0.5 to 1 hrs by HPLC method; assay type: ADME, cell-based; details: mdck-ii
T1 sequence (Q9UNQ0 whole entry): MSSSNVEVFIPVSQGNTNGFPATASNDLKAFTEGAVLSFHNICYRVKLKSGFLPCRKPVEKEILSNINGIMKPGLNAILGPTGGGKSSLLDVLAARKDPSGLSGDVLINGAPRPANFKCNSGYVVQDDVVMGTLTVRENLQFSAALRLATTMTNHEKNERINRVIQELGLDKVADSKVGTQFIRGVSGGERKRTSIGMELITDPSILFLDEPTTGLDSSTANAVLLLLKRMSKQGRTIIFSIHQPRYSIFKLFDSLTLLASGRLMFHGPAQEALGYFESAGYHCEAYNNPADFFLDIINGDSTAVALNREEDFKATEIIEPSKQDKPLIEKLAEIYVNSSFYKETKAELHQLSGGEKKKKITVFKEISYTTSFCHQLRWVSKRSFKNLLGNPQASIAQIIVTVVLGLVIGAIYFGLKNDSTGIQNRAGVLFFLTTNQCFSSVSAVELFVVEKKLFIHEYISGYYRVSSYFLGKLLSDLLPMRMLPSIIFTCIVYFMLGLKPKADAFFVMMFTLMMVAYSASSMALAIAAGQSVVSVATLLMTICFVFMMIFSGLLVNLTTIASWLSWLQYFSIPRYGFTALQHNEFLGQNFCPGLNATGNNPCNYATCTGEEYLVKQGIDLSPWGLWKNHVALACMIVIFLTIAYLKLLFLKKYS
Procedure, shortened: (§1)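 Mock (empty pcDNA3.1) or rat Abcg2/human ABCG2-transfected MDCKII, G418-selected, seeded on 3.0-μm Transwell filters at 1.0×10^6 cells/well, grown 4 days to TEER >200 Ω·cm². Single isomer loaded apical or basolateral in serum-free Opti-MEM I with 0.2 μCi/ml [3H]mannitol, 37°C 5% CO2. Receiver sampled at 0.5 and 1 h. Quantified by HPLC-UV 290 nm. Permeability = initial rate/(area × donor concentration). Efflux ratio = B→A rate / A→B rate. n = 3, mean ± S.D.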

[2] = molecular target: T2, Broad substrate specificity ATP-binding cassette transporter ABCG2 (Rattus norvegicus, UniProt Q80W57); experiment: Observed permeability in MDCK2 cells expressing rat ABCG2 assessed as ABCG2-mediated apical to basolateral transport at 3 uM after 0.5 to 1 hrs by HPLC method; assay type: ADME, cell-based; details: mdck-ii; procedure, shortened: as §1
T2 sequence (Q80W57 whole entry): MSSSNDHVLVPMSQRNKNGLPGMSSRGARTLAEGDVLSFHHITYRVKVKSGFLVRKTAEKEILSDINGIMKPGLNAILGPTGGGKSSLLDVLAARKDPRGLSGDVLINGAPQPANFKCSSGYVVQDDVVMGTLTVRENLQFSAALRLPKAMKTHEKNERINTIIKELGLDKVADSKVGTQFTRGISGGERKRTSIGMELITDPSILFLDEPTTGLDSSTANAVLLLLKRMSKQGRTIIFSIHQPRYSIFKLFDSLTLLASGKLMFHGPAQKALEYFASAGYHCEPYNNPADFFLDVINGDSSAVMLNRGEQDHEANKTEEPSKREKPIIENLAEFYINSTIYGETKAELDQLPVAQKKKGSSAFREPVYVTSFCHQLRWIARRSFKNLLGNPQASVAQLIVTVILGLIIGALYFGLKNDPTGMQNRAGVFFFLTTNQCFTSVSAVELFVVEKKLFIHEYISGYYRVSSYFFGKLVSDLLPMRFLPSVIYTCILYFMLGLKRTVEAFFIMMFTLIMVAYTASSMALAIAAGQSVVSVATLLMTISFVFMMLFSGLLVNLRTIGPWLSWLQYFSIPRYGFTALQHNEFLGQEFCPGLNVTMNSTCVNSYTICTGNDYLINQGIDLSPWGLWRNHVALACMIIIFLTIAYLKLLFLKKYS

[3] = molecular target: T2, Broad substrate specificity ATP-binding cassette transporter ABCG2; experiment: Observed permeability in MDCK2 cells expressing rat ABCG2 assessed as ABCG2-mediated apical to basolateral transport at 10 uM after 0.5 to 1 hrs by HPLC method; assay type: ADME, cell-based; details: mdck-ii; procedure, shortened: as §1
[4] = molecular target: T1, Broad substrate specificity ATP-binding cassette transporter ABCG2; experiment: Observed permeability in MDCK2 cells expressing human ABCG2 assessed as ABCG2-mediated apical to basolateral transport at 30 uM after 0.5 to 1 hrs by HPLC method; assay type: ADME, cell-based; details: mdck-ii; procedure, shortened: as §1
[5] = molecular target: T1, Broad substrate specificity ATP-binding cassette transporter ABCG2; experiment: Observed permeability in MDCK2 cells expressing human ABCG2 assessed as ABCG2-mediated basolateral to apical transport at 3 uM after 0.5 to 1 hrs by HPLC method; assay type: ADME, cell-based; details: mdck-ii; procedure, shortened: as §1
[6] = molecular target: T1, Broad substrate specificity ATP-binding cassette transporter ABCG2; experiment: Observed permeability in MDCK2 cells expressing human ABCG2 assessed as ABCG2-mediated basolateral to apical transport at 50 uM after 0.5 to 1 hrs by HPLC method; assay type: ADME, cell-based; details: mdck-ii; procedure, shortened: as §1
[7] = molecular target: T1, Broad substrate specificity ATP-binding cassette transporter ABCG2; experiment: Maximum drug transport rate in MDCK2 cells expressing human ABCG2 assessed as ABCG2-mediated transport by HPLC method; assay type: ADME, cell-based; details: mdck-ii
Procedure, shortened: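 Kinetics came from the same Transwell bidirectional flux runs in rat Abcg2- or human ABCG2-MDCKII, with donor 3–200 μM single isomer. Cellular concentrations were predicted from a three-compartment model using PS_D from mock cells and PS_PC from mannitol. Apparent apical efflux permeability was fitted against predicted cellular concentration by saturable kinetics to give K_M and T_max.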

[8] = molecular target: T2, Broad substrate specificity ATP-binding cassette transporter ABCG2; experiment: Observed permeability in MDCK2 cells expressing rat ABCG2 assessed as ABCG2-mediated apical to basolateral transport at 200 uM after 0.5 to 1 hrs by HPLC method; assay type: ADME, cell-based; details: mdck-ii; procedure, shortened: as §1
[9] = molecular target: T2, Broad substrate specificity ATP-binding cassette transporter ABCG2; experiment: Observed permeability in MDCK2 cells expressing rat ABCG2 assessed as ABCG2-mediated basolateral to apical transport at 30 uM after 0.5 to 1 hrs by HPLC method; assay type: ADME, cell-based; details: mdck-ii
Procedure, shortened: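 rAbcg2-transfected MDCKII monolayers seeded at 1.0×10^6 cells/well on 3.0-μm filters, grown 4 days to TEER >200 Ω·cm². Serum-free Opti-MEM I on both sides. Individual PAN isomer plus 0.2 μCi/ml [3H]mannitol loaded basolaterally, 37°C, 5% CO2. Receiver sampled at 0.5 and 1 h, PAN quantified by HPLC-UV 290 nm. P_obs = initial transfer rate/(area × initial donor concentration). Mean ± S.D., n = 3.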

[10] = Observed permeability in MDCK2 cells assessed as apical to basolateral transport at 3 uM after 0.5 to 1 hrs by HPLC method; assay type: ADME, cell-based, Canis lupus familiaris; details: dog, mdck-ii; procedure, shortened: as §1
[11] = Observed permeability in MDCK2 cells assessed as apical to basolateral transport at 50 uM after 0.5 to 1 hrs by HPLC method; assay type: ADME, cell-based, Canis lupus familiaris; details: dog, mdck-ii; procedure, shortened: as §1
[12] = Observed permeability in MDCK2 cells assessed as basolateral to apical transport at 50 uM after 0.5 to 1 hrs by HPLC method; assay type: ADME, cell-based, Canis lupus familiaris; details: dog, mdck-ii; procedure, shortened: as §1
[13] = Observed permeability in MDCK2 cells assessed as basolateral to apical transport at 3 to 200 uM after 0.5 to 1 hrs by HPLC method; assay type: ADME, cell-based, Canis lupus familiaris; details: dog, mdck-ii; procedure, shortened: as §1
[14] = Asymmetry efflux ratio in MDCK2 cells assessed as drug transport ratio at 3 to 200 uM after 0.5 to 1 hrs by HPLC method; assay type: ADME, cell-based, Canis lupus familiaris, MDCK-II; details: dog, MDCK; procedure, shortened: as §1

COc1ccnc(C[S@@+]([O-])c2nc3cc(OC(F)F)ccc3[nH]2)c1OC
Papp [1]: 30 uL/hr/cm2 | Papp [2]: 12.8 uL/hr/cm2 | Papp [3]: 20.9 uL/hr/cm2 | Papp [4]: 43.6 uL/hr/cm2 | Papp [5]: 258 uL/hr/cm2 | Papp [6]: 195 uL/hr/cm2 | Drug transport [7]: 10.2 nmol/hr.cm2 | Papp [8]: 126 uL/hr/cm2 | Papp [9]: 206 uL/hr/cm2 | Papp [10]: 116 uL/hr/cm2 | Papp [11]: 123 uL/hr/cm2 | Papp [12]: 135 uL/hr/cm2 | Papp [13]: 126 uL/hr/cm2 | efflux ratio at up to 200 µM [14]: 1.04

COc1ccnc(C[S@+]([O-])c2nc3cc(OC(F)F)ccc3[nH]2)c1OC
Papp [1]: 16.9 uL/hr/cm2 | Papp [2]: 7.4 uL/hr/cm2 | Papp [3]: 30.1 uL/hr/cm2 | Papp [4]: 67.6 uL/hr/cm2 | Papp [5]: 254 uL/hr/cm2 | Papp [6]: 156 uL/hr/cm2 | Drug transport [7]: 3.29 nmol/hr.cm2 | Papp [8]: 127 uL/hr/cm2 | Papp [9]: 151 uL/hr/cm2 | Papp [10]: 118 uL/hr/cm2 | Papp [11]: 121 uL/hr/cm2 | Papp [12]: 126 uL/hr/cm2 | Papp [13]: 127 uL/hr/cm2 | efflux ratio at up to 200 µM [14]: 1.04
